Each structure is given as a SMILES string. Active and inactive are the calls of the source. The rule behind the calls is not given here.

Data set [1] addresses T1, Amyloid-beta precursor protein (Homo sapiens, UniProt P05067). The data set is described as follows: Displacement of [3H]PiB from human amyloid beta (1-40) at 100 nM after 180 mins by liquid scintillation counter.
Data set [2] concerns the target T1, Amyloid-beta precursor protein. The data set is described as follows: Displacement of [3H]PiB from human amyloid beta (1-42) at 100 nM after 180 mins by liquid scintillation counter.
Data set [3] in a line: Octanol-phosphate buffered saline partition coefficient, log P of the compound at pH 7.4. It is filed as physicochemical.
Data set [4] has as its system Brain. The data set is described as follows: Drug uptake in Balb-C mouse brain at 4-6 MBq after 30 mins by gamma counting. Type of data set: ADME, tissue-based. The note with it: in vivo, 0.5 h. In short, it runs like this: (§1)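 Normal male Balb-C mice were given an iv [11C]-labeled compound. Brain uptake was measured as %ID/g at 5 and 30 min post-injection (n=5). Clearance is expressed as the 5 min/30 min %ID/g ratio.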

The subject of data set [5] is Brain. The data set is described as follows: Drug uptake in Balb-C mouse brain at 4-6 MBq by gamma counting. The settings on record: in vivo.
Data set [6] relates to Brain. The data set is described as follows: Ratio of drug uptake in Balb-C mouse brain after 5 mins to drug uptake in Balb-C mouse brain after 30 mins. It is filed as ADME, tissue-based. The settings on record: in vivo. In short, it runs like this: as §1
Data set [7] relates to Mus musculus. Put plainly: Binding affinity to amyloid beta in telencephalon region in iv dosed APP/PS1 transgenic C57BL6/J mouse alzheimer's disease model after 5 to 30 mins by autoradiography analysis relative to control. Type of data set: functional, organism-based. In short, it runs like this:
(§2)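 APP/PS1 (ARTE10) homozygous female mice, 22 months old, with age- and gender-matched C57BL6/J female controls (two each). A single tail-vein bolus of [11C]5 mixed with [3H]1a (7.2 MBq) was given. Readouts were telencephalon/cerebellum ratios from three sources: μPET/CT coregistered to an MRI template (summed 20-30 min), dual-label digital autoradiography of 12 μm sections, and regional biodistribution, all at 30 min p.i.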

Data set [8] deals with Mus musculus. Put plainly: Binding affinity to amyloid beta in telencephalon region in APP/PS1 transgenic C57BL6/J mouse alzheimer's disease model at 50.2 MBq, iv after 5 to 30 mins by micro PET examination relative to control. It is filed as functional, organism-based. The note with it: 50.2 M, tested as the 11C-labelled form. An outline of the steps: as §2
The test system of data set [9] is Mus musculus. Put plainly: Binding affinity to amyloid beta in cerebellum region in APP/PS1 transgenic C57BL6/J mouse alzheimer's disease model at 50.2 MBq, iv after 5 to 30 mins by micro PET examination relative to control. It is filed as functional, organism-based. The settings on record: 50.2 M, tested as the 11C-labelled form. An outline of the steps:
as §2

Data set [10] relates to Mus musculus. The data set is described as follows: Binding affinity to amyloid beta in cerebellum region in APP/PS1 transgenic C57BL6/J mouse alzheimer's disease model at 50.2 MBq, iv after 5 to 30 mins by MRI examination relative to control. It is filed as functional, organism-based. The note with it: 50.2 M, tested as the 11C-labelled form. An outline of the steps:
as §2

The test system of data set [11] is Mus musculus. Put plainly: Binding affinity to amyloid beta in telencephalon region in APP/PS1 transgenic C57BL6/J mouse alzheimer's disease model at 50.2 MBq, iv after 5 to 30 mins by MRI examination relative to control. The settings on record: 50.2 M, tested as the 11C-labelled form. It is filed as functional, organism-based. In short, it runs like this: as §2

Data set [12] concerns Mus musculus. Put plainly: Binding affinity to amyloid beta in cerebellum region in APP/PS1 transgenic C57BL6/J mouse alzheimer's disease model at 50.2 MBq, iv after 5 to 30 mins by autoradiography analysis relative to control. The settings on record: 50.2 M, tested as the 11C-labelled form. Type of data set: functional, organism-based. An outline of the steps: as §2
The test system of data set [13] is Mus musculus. Put plainly: Binding affinity to amyloid beta in telencephalon region in APP/PS1 transgenic C57BL6/J mouse alzheimer's disease model at 50.2 MBq, iv after 5 to 30 mins by autoradiography analysis relative to control. It is filed as functional, organism-based. The settings on record: 50.2 M, tested as the 11C-labelled form. In short, it runs like this:
as §2

Data set [14] relates to Mus musculus. Put plainly: Binding affinity to amyloid beta in iv dosed telencephalon region in APP/PS1 transgenic C57BL6/J mouse alzheimer's disease model after 5 to 30 mins by micro PET examination relative to control. Type of data set: functional, organism-based. An outline of the steps: as §2
The test system of data set [15] is Brain. The data set is described as follows: Drug uptake in Balb-C mouse brain at 4-6 MBq after 5 mins by gamma counting. It is filed as ADME, tissue-based. The settings on record: in vivo. In short, it runs like this: as §1
Data set [16] in a line: Drug uptake in Balb-C mouse blood assessed as compound remaining after 10 mins at 4-6 MBq by gamma counting. The settings on record: read-out: Drug uptake. It is filed as ADME, tissue-based. In short, it runs like this: (§3)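 Normal Balb-C mice received an iv [11C]-labeled tracer. HPLC analysis of blood and brain homogenates was done at 10 and 30 min post-injection to give percent intact tracer (n=3).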

Data set [17] can be described thus: Drug uptake in Balb-C mouse blood assessed as compound remaining at 4-6 MBq after 30 mins by gamma counting. It is filed as ADME, tissue-based. The note with it: read-out: Drug uptake. An outline of the steps: as §3
Data set [18] in a line: Drug uptake in Balb-C mouse brain assessed as compound remaining at 4-6 MBq after 10 mins by gamma counting. Type of data set: ADME, tissue-based. The note with it: read-out: Drug uptake. In short, it runs like this: as §3
The nature of data set [19]: Drug uptake in Balb-C mouse brain assessed as compound remaining at 4-6 MBq after 30 mins by gamma counting. The note with it: read-out: Drug uptake. It is filed as ADME, tissue-based. An outline of the steps:
as §3

The mark [20] stands for this setting: tested as the 11C-labelled form.

T1 sequence (P05067 whole entry): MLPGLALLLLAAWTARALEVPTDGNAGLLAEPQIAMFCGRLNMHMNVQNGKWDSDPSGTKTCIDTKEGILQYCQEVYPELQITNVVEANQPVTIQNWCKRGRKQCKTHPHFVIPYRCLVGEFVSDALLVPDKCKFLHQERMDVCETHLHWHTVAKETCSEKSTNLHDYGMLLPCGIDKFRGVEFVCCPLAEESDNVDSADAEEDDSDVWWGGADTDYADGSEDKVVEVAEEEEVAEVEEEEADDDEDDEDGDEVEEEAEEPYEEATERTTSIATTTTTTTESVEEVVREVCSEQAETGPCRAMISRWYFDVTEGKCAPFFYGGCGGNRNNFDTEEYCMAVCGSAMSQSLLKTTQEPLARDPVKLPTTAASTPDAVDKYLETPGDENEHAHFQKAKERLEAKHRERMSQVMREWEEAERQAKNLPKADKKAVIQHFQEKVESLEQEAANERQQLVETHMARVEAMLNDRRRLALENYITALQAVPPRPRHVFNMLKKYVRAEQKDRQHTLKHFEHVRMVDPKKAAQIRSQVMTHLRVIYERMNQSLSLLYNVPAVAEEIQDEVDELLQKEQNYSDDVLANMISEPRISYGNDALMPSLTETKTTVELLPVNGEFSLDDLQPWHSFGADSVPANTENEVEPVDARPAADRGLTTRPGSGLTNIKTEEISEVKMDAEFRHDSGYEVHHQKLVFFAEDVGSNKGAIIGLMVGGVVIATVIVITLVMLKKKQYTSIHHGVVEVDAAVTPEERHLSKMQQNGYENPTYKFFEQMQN

As to `CCN(CC)c1ccc(-c2cn3c(n2)sc2cc(OC)ccc23)cc1`, the inhibition in data set [1] amounted to 79%; in [2], 91%. For the same molecule, the logD in data set [3] came out at 2.2. Further, the figures for the Drug uptake in the data set on Brain [4] and with Brain [5] were 0.7 % ID/g and 1.9 % ID/g, respectively.

Turning to `CNc1ccc(-c2cn3c(n2)sc2cc(OC)ccc23)cc1`, the inhibition constant Ki in data set [1] worked out at 3.5 nM; in data set [2], 5.8 nM. Further, the results for the inhibition in data set [1] and in [2] were 95% and 97%, respectively. In [3], this molecule showed a pH-dependent lipophilicity (logD) of 1.7. This molecule also showed a Drug uptake in the data set with Brain [4] of 0.7 % ID/g. For the same molecule, the Ratio in the data set with Brain [6] stood at 9.1. Moreover, the result in the data set with Mus musculus [7] (setting [20]), in the data set with Mus musculus [8], with Mus musculus [11], with Mus musculus [13] and with Mus musculus [14] (setting [20]) was Active. Besides, the result with Mus musculus [9], in the data set with Mus musculus [10] and in the data set with Mus musculus [12] was inactive.

As for `COc1ccc2c(c1)sc1nc(-c3ccc(NC(C)=O)cc3)cn12`, the values for the inhibition in [1] and in data set [2] were 44% and 64%, respectively.

Consider `CNc1ccc(-c2nc3ccc(O)cc3s2)cc1`, for which the results for the inhibition in data set [1] and in [2] were 88% and 83%, respectively. In addition, the result in the data set on Mus musculus [7] (tested as the 3H-labelled form) and in the data set on Mus musculus [14] (tested as the 3H-labelled form) was Active.

For the molecule `Oc1ccc2c(c1)sc1nc(-c3ccc(N4CCCC4)cc3)cn12`, the inhibition in [1] and in [2] was 91% each time.

Regarding `Nc1ccc(-c2cn3c(n2)sc2cc(O)ccc23)cc1`, the inhibition in data set [1] and in [2] was 48% in each case.

As to `COc1ccc2c(c1)sc1nc(-c3ccc(N)cc3)cn12`, the inhibition in data set [1] was 57%; in data set [2] it was 74%.

Take `CN(C)c1ccc(-c2cn3c(n2)sc2cc(O)ccc23)cc1`: the figures for the inhibition in data set [1] and in [2] were 85% and 86%, respectively.

For `COc1ccc2c(c1)sc1nc(-c3ccc(N(C)C)cc3)cn12`, the inhibition stood at 89% in data set [1] and 91% in [2]. This molecule registered a log distribution coefficient (logD) in data set [3] of 1.9. Also, the Drug uptake turned out to be 0.7 % ID/g with Brain [4] and 1.9 % ID/g in the data set on Brain [5].

For the molecule `COc1ccc2c(c1)sc1nc(-c3ccc(N[11CH3])cc3)cn12`, the Drug uptake entry in the data set on Brain [15] was “Active”. Moreover, the remaining at 10 min in [16] came out at 15%; in [18] it was 95%. Besides, the remaining at 0.5 h in [17] came out at 7%; in data set [19], 91%.

`CCN(CC)c1ccc(-c2cn3c(n2)sc2cc(O)ccc23)cc1`: the inhibition in [1] stood at 79%; in [2] it was 91%.

Take `COc1ccc2c(c1)sc1nc(-c3ccc(N4CCCC4)cc3)cn12`: the inhibition in data set [1] stood at 91%; in [2], 82%. Moreover, the logD in [3] came to 1.9. The Drug uptake was found to be 0.7 % ID/g in the data set with Brain [4] and 1.9 % ID/g in the data set with Brain [5].

In the case of `CNc1ccc(-c2cn3c(n2)sc2cc(O)ccc23)cc1`, the inhibition in data set [1] came to 46%; in data set [2], 73%. Also, the logD in [3] was 1.2. Moreover, the figures for the Drug uptake with Brain [4] and in the data set with Brain [5] were 0.7 % ID/g and 1.9 % ID/g, respectively.

The values are drawn from ChEMBL document CHEMBL1671803, “Synthesis and evaluation of 11C-labeled imidazo[2,1-b]benzothiazoles (IBTs) as PET tracers for imaging β-amyloid plaques in Alzheimer's disease” (J Med Chem, 2011).
